According to PMC3873039 (Anti-Cancer Agents in Medicinal Chemistry, 2013):
Read-outs that look alike come from different tables or passages of the source.

How the values were obtained:
HL60 [1] = assay: NucView caspase 3 activity assay by flow cytometry; format: cell-based, human; details: for The lowest dose of polyphenols at which there was a significant induction of apoptosis compared to the vehicle control: HL60, caspase 3 activity, 24 h, p<0.05; for EC50: Homo sapiens, HL-60, 24 h, read-out: AP50 (50% induction of apoptosis), Caspase 3 activity assay (C3)
Outline: (§1)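 Seeded at 0.5 x 10⁶ cells/well and treated 24 h, with series of 0–50 or 0–250 µM depending on compound. Normalized to vehicle (0% apoptosis). Mean ± STD, three independent experiments in triplicate. One-way ANOVA/Tukey, p<0.05. AP50 = concentration giving 50% apoptotic cells.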

JURKAT [2] = assay: Cell cycle analysis, propidium iodide flow cytometry; format: cell-based, human; details: IC50 dose, 24 h, p<0.05
Outline: (§2)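 Seeded at 0.5 x 10^6 cells per well in 12-well plates and treated 24 h at the IC50 concentration of each test compound from CellTiter-Glo. Cells were pelleted (400 g, 5 min), PBS-washed and fixed in 80% ethanol overnight at -20 °C. Staining used 50 µg/mL PI plus RNase overnight at 4 °C.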

U937 [3] = assay: CellTiter-Glo luminescent cell viability assay; format: cell-based, human; details: U937, 24 h, doses 0, 2, 10, 50, 250, 500 µM, p<0.05
Outline: (§3)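 Cells grown in RPMI 1640 with 10% FBS, 1.5 mM L-glutamine and penicillin/streptomycin at 37 °C, 5% CO2. Seeded at 2.5 x 10³ cells/well and exposed 24 h to ethanol-dissolved test compound (0, 2, 10, 50, 250, 500 µM) with 0.1% ethanol vehicle. ATP luminescence normalized to vehicle (100%). IC50 taken from linear regression. Lowest significant dose set by one-way ANOVA/Tukey, p<0.05. Triplicates, three independent experiments.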

[4] = test system: colorectal cancer cells (SW480, HT-29 and Caco-2); details: SW480, HT-29 and Caco-2, 24 h treatments; cited from earlier work
MOLT-3 [5] = assay: CellTiter-Glo luminescent cell viability assay; format: cell-based, human; details: MOLT-3, 24 h, doses 0, 2, 10, 50, 250, 500 µM, p<0.05
Outline: as §3

U937 [6] = assay: Cell cycle analysis, propidium iodide flow cytometry; format: cell-based, human; details: U937, IC50 dose, 24 h; for Percentage of cells in G0/G1 phase of cell cycle (significant accumulation): vehicle control G0/G1 = 44.03%
Outline: as §2

THP-1 [7] = assay: as above; format: cell-based, human; details: THP-1, IC50 dose, 24 h; for Percentage of cells in G0/G1 phase of cell cycle (significant accumulation): vehicle control G0/G1 = 42.3%
Outline: as §2

myeloid cell lines [8] = assay: CellTiter-Glo assay, summary over myeloid lines; format: cell-based; details: Homo sapiens, 24 h, read-out: IC50 (range in myeloid cell lines)
Outline: (§4)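 Cells plated at 2.5 x 10^3 per well in complete RPMI 1640 (10% FBS, 37 °C, 5% CO2). Test compounds dissolved in ethanol and dosed at 2–500 µM for 24 h; vehicle control was 0.1% (v/v) ethanol. Viability was read as ATP luminescence, normalised to vehicle (100%). IC50 was taken from linear regression of each curve. Triplicates, three independent experiments.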

all leukemia cell lines [9] = assay: CellTiter-Glo assay, summary over the leukemia panel; format: cell-based, human; details: for IC50: Homo sapiens, 24 h, read-out: IC50 values (range over leukemia cell lines)
Outline: as §4

lymphoid cell lines [10] = assay: Apoptosis; format: cell-based; details: Homo sapiens
THP-1 [11] = assay: CellTiter-Glo luminescent cell viability assay; format: cell-based, human; details: THP-1, 24 h, doses 0, 2, 10, 50, 250, 500 µM, p<0.05
Outline: as §3

JURKAT [12] = assay: CellTiter-Glo luminescent cell viability assay; format: cell-based, human; details: 24 h, doses 0, 2, 10, 50, 250, 500 µM, p<0.05
Outline: as §3

K562 = assay: NucView caspase 3 activity assay by flow cytometry; format: cell-based, human; details: for EC50: Homo sapiens, K562, 24 h, read-out: AP50 (50% induction of apoptosis), Caspase 3 activity assay (C3); for The lowest dose of polyphenols at which there was a significant induction of apoptosis compared to the vehicle control: K562, caspase 3 activity, 24 h, p<0.05
Outline: as §1

lymphoid cell lines [13] = assay: CellTiter-Glo assay, summary over lymphoid lines; format: cell-based; details: Homo sapiens, 24 h, read-out: IC50 (range in lymphoid cell lines)
Outline: as §4

HL60 [14] = assay: CellTiter-Glo luminescent cell viability assay; format: cell-based, human; details: HL60, 24 h, doses 0, 2, 10, 50, 250, 500 µM, p<0.05
Outline: as §3

MOLT-3 [15] = assay: NucView caspase 3 activity assay by flow cytometry; format: cell-based, human; details: for EC50: Homo sapiens, MOLT-3, 24 h, read-out: AP50 (50% induction of apoptosis), Caspase 3 activity assay (C3); for The lowest dose of polyphenols at which there was a significant induction of apoptosis compared to the vehicle control: MOLT-3, caspase 3 activity, 24 h, p<0.05
Outline: as §1

[16] = test system: human cervical cancer cells (HeLa); details: cited from earlier work
KG1a = assay: NucView caspase 3 activity assay by flow cytometry; format: cell-based, human; details: 24 h; for EC50: Homo sapiens, KG-1a, read-out: AP50 (50% induction of apoptosis), Caspase 3 activity assay (C3); for The lowest dose of polyphenols at which there was a significant induction of apoptosis compared to the vehicle control: KG1a, caspase 3 activity, p<0.05
Outline: as §1

all leukemia cell lines [17] = assay: Apoptosis; format: cell-based, human; details: Homo sapiens, 24 h, read-out: AP50 values (range over leukemia cell lines)
HL60 [18] = assay: Cell cycle analysis, propidium iodide flow cytometry; format: cell-based, human; details: HL60, IC50 dose, 24 h; for Percentage of cells in G0/G1 phase of cell cycle (significant accumulation): vehicle control G0/G1 = 56.8%
Outline: as §2

CCRF-CEM = assay: NucView caspase 3 activity assay by flow cytometry; format: cell-based, human; details: 24 h; for EC50: Homo sapiens, read-out: AP50 (50% induction of apoptosis), Caspase 3 activity assay (C3); for The lowest dose of polyphenols at which there was a significant induction of apoptosis compared to the vehicle control: caspase 3 activity, p<0.05
Outline: as §1

myeloid cell lines [19] = assay: Apoptosis; format: cell-based; details: Homo sapiens, 24 h, read-out: AP50 values (range in myeloid cell lines)
[20] = cited from earlier work
[21] = test system: lung cancer cell lines (A549 and CH27); details: 24 h; cited from earlier work
[22] = test system: lung (A549) and leukemia (HL-60) cell lines; details: 24 h; cited from earlier work

SMILES | The lowest dose of polyphenols at which there was a significant induction of apoptosis compared to the vehicle control (HL60 [1]) [µM] | EC50 (HL60 [1]) [µM] | Phase of cell cycle accumulation (JURKAT [2]) | The lowest dose of polyphenols at which there was a significant inhibition of cell proliferation compared to the vehicle control (U937 [3]) [µM] | The lowest dose of polyphenols at which there was a significant inhibition of cell proliferation compared to the vehicle control (MOLT-3 [5]) [µM] | Percentage of cells in G0/G1 phase of cell cycle (significant accumulation) (U937 [6]) | IC50 (myeloid cell lines [8]) [µM] | IC50 (all leukemia cell lines [9]) [µM] | The lowest dose of polyphenols at which there was a significant inhibition of cell proliferation compared to the vehicle control (THP-1 [11]) [µM] | The lowest dose of polyphenols at which there was a significant inhibition of cell proliferation compared to the vehicle control (JURKAT [12]) [µM] | EC50 (K562) [µM] | The lowest dose of polyphenols at which there was a significant induction of apoptosis compared to the vehicle control (K562) [µM] | IC50 (lymphoid cell lines [13]) [µM] | The lowest dose of polyphenols at which there was a significant inhibition of cell proliferation compared to the vehicle control (HL60 [14]) [µM] | EC50 (MOLT-3 [15]) [µM] | The lowest dose of polyphenols at which there was a significant induction of apoptosis compared to the vehicle control (MOLT-3 [15]) [µM] | EC50 (KG1a) [µM] | The lowest dose of polyphenols at which there was a significant induction of apoptosis compared to the vehicle control (KG1a) [µM] | EC50 (CCRF-CEM) [µM] | The lowest dose of polyphenols at which there was a significant induction of apoptosis compared to the vehicle control (CCRF-CEM) [µM] | other results
O=c1cc(-c2ccc(O)cc2)oc2cc(O)cc(O)c12 [Apigenin] | 50 | 84 | S-phase | 10 | 50 | G0/G1 =59% | 100 to 500 | 100 to 500 | 10 | 50 | 150 | 10 | 140 to 195 | 10 | 50 | 50 | 89 | 10 | 50 | 10 | IC50 [4]: 70 µM; Percentage of cells in G2/M phase of cell cycle (significant accumulation) (THP-1 [7]; vehicle control G2/M = 26.4%): G2/M =32%; EC50 (lymphoid cell lines [10]; 24 h, read-out: AP50 values (range in lymphoid cell lines)): 35 to 130 µM; IC50 [16]: 36 µM; EC50 (all leukemia cell lines [17]): 35 to 150 µM; Percentage of cells in G0/G1 phase of cell cycle (significant accumulation) (HL60 [18]): G0/G1=67%; EC50 (myeloid cell lines [19]): 84 to 235 µM
O=c1c(O)c(-c2ccc(O)c(O)c2)oc2cc(O)cc(O)c12 [Quercetin] | 10 | 50 | S-phase | 2 | 2 | – | 33 to 155 | 8 to 33 | 2 | 2 | > 50 | 10 | 8 to 20 | 2 | 50 | 10 | > 50 | 10 | 50 | 2 | plasma concentration ([20]; 50-100 mg dose): 750 to 1500 nM; plasma half-life [20]: 11 to 28 h; Percentage of cells in G2/M phase of cell cycle (significant accumulation) (U937 [6]; vehicle control G2/M = 19.1%): G2/M =25%; Percentage of cells in G0/G1 phase of cell cycle (significant accumulation) (THP-1 [7]): G0/G1 =52%; Potency relative to apigenin and chrysin (all leukemia cell lines [9]; times more potent than apigenin and chrysin): 5-10 times; EC50 (all leukemia cell lines [17]): 19 to 50 µM; Percentage of cells in G0/G1 phase of cell cycle (significant accumulation) (HL60 [18]): G0/G1 =66.2%
C(=C\c1ccccc1)/c1ccccc1 [Trans-Stilbene, Trans-stilbene] | 50 | 40 | S-phase | 50 | 50 | G0/G1 =62% | – | 109 to 500 | 250 | 50 | > 500 | 50 | – | 50 | 350 | 50 | > 500 | 50 | > 500 | 50 | IC50 [21]: 25 to 98 µM; IC50 [22]: 6.25 µM; Percentage of cells in G0/G1 phase of cell cycle (significant accumulation) (THP-1 [7]): G0/G1 =53%; EC50 (lymphoid cell lines [10]; read-out: AP50 values in three lymphoid cell lines): 40 to 460 µM; Percentage of cells in S phase of cell cycle (significant accumulation) (HL60 [18]; vehicle control S = 33.6%): S =41.9%
